Test results published in article PMC9350903 (ACS chemical neuroscience, 2021).
“And” between values parts separate entries of the source, which are not always exact repeats. Equal entries are not always repeated.

How the values were obtained:
CSF-1R [1] = molecular target: T1, CSF-1R (Rattus norvegicus, UniProt Q00495); assay: [^3H]CPPC autoradiography in intrastriatal LPS rat brain tissues; format: binding
T1 sequence (Q00495 20-978): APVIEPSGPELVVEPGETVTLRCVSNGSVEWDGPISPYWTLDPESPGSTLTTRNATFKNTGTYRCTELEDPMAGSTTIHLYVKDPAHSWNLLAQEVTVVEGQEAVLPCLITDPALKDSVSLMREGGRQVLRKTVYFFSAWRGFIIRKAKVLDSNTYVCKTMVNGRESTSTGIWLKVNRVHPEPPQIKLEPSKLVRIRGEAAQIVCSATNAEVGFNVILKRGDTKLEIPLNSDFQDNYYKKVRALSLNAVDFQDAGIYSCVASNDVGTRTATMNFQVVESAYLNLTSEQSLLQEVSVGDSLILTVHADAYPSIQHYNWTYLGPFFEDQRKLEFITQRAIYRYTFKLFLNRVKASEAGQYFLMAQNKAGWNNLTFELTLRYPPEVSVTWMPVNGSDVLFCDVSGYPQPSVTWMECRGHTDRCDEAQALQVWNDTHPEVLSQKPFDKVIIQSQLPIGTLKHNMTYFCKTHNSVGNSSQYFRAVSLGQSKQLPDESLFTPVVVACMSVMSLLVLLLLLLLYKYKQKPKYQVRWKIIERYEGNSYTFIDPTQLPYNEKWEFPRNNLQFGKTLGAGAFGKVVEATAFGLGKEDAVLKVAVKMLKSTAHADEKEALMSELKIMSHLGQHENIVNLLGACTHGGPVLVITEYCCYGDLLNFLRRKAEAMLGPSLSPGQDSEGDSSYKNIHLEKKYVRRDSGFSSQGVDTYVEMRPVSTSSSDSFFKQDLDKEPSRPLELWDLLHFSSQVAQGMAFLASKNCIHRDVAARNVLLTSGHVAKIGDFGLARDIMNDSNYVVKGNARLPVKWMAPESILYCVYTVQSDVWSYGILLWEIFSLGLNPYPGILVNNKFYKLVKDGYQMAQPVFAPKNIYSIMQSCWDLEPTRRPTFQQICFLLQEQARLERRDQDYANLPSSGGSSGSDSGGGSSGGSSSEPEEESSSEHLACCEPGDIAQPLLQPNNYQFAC

CSF-1R [2] = molecular target: T2, CSF-1R (Mus musculus, UniProt P09581); assay: [^3H]CPPC autoradiography in GBM mouse model brain tissue; format: binding; settings: mouse GBM brain sections; 18 nM [^3H]CPPC; defined using unlabeled 10 μM CPPC
T2 sequence (P09581 20-977): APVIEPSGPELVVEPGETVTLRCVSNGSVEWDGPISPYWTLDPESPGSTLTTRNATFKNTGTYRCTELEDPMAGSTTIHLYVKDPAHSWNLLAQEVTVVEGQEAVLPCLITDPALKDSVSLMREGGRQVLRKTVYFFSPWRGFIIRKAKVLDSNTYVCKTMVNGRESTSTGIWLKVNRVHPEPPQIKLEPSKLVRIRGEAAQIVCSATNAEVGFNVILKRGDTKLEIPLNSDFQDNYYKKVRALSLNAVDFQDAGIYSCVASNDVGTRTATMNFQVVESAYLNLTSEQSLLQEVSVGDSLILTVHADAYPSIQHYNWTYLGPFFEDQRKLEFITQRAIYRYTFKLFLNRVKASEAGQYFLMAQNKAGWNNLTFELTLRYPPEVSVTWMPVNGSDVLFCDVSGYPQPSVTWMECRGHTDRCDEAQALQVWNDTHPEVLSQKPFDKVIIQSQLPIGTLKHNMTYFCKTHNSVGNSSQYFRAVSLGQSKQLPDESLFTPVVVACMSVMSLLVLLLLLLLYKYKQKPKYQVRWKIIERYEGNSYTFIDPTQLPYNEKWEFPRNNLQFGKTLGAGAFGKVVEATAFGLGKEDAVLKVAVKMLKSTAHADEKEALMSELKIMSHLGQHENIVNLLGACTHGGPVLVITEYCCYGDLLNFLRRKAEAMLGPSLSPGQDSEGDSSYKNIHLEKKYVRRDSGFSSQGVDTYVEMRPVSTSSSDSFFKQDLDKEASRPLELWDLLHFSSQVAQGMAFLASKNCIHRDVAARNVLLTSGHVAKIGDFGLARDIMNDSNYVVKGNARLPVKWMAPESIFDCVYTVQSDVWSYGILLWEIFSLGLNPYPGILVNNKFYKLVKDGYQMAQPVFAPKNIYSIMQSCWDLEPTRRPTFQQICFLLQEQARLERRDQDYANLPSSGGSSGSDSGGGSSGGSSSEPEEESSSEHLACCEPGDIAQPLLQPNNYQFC
How it was run: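 Male-unspecified mice received a unilateral intrastriatal injection of 2.5e6 […] cells. Tumour-bearing mice were selected by MRI on day 10 and killed 9 days later. Brains were fresh-frozen and cut at 10 μm. Sections were incubated with tritiated test compound in 100% FBS for 2 h at room temperature. Non-specific binding used 10 μM unlabeled compound. Sections were washed in 0.5% BSA at 4 °C, then water at 4 °C, exposed to a phosphor screen for 5 days and analysed by ROI.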

CSF-1R [3] = molecular target: T2, CSF-1R; assay: [^3H]CPPC autoradiography in i.p. LPS mouse spleen tissues; format: binding
CSF-1R [4] = assay: No-Wash Assay with [^3H]CPPC in LPS-treated spleen and LPS injected brains; format: binding; settings: LPS-treated spleen, 7-day and 30-day post LPS injected brains
[5] = Storage stability of [^3H]CPPC; format: physicochemical; settings: stored at −20 °C in ethanol; over the first 6 months
How it was run: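 Tritiated test compound (80 Ci/mmol; 1 mCi/mL stock) was stored in ethanol at −20 °C. Decomposition was measured at 2, 4 and 6 months.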

TSPO [6] = molecular target: TSPO (Rattus norvegicus, UniProt P16257); assay: [^3H]PBR28 autoradiography in intrastriatal LPS rat brain tissues; format: binding
TSPO [7] = molecular target: T3, TSPO (Mus musculus, UniProt P50637); assay: [^3H]PBR28 autoradiography in GBM mouse model brain tissue; format: binding
How it was run: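 Mice received an intrastriatal injection of 2.5e6 […] cells and were killed 19 days later. Fresh-frozen brain sections were incubated with 3 nM tritiated TSPO radioligand (total binding) and read by phosphor-screen autoradiography. Adjacent sections were immunostained for IBA-1. Tumour was located by anti-luciferase staining.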

TSPO [8] = molecular target: T3, TSPO; assay: [^3H]PBR28 autoradiography in i.p. LPS mouse spleen tissues; format: binding
How it was run: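 C57bl/6 male mice, 10 weeks old, received LPS 1 mg/kg i.p. in saline for 3 or 4 consecutive days and were killed on day 5 or 6. Spleens were slow-frozen on dry ice and sectioned. Sections were incubated with ascending concentrations of tritiated TSPO radioligand in 100% FBS for 2 h at room temperature, then washed. […] Bmax and Kd came from non-linear regression of phosphor-screen ROI data.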

TSPO [9] = assay: No-Wash Assay with [^3H]PBR28 in LPS-treated spleen and LPS injected brains; format: binding; settings: LPS-treated spleen, 7-day and 30-day post LPS injected brains
403 known kinases = assay: scanMAX KINOMEscan profile; format: binding; settings: 10 μM unlabeled CPPC; number of kinases hit of number tested
How it was run: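 Outsourced scanMAX KINOMEscan competition-binding profile of 403 kinases. Unlabeled test compound was tested at 10 μM, and kinases with off-target binding were identified.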

[10] = molecular target: T4, serotonin 5-HT3A receptor (Homo sapiens, UniProt P46098); assay: Eurofins DiscoverX SAFETYscan CNS safety panel
T4 sequence (P46098 24-478): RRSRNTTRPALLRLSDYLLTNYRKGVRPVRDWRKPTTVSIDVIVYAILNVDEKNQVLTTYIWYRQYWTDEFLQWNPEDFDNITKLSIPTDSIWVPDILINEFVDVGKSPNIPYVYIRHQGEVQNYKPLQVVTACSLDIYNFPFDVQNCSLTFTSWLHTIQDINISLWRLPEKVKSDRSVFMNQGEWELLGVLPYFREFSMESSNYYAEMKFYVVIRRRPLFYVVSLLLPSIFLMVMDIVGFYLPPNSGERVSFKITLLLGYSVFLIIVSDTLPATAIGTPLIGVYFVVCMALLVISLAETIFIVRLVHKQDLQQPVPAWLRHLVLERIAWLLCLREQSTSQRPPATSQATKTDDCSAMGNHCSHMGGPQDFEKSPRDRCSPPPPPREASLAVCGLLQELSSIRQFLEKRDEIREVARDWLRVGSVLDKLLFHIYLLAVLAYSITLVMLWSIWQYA

[11] = molecular target: α4β2 nicotinic acetylcholine receptor (Homo sapiens, UniProt P17787+P43681); assay: Eurofins DiscoverX SAFETYscan CNS safety panel
[12] = molecular target: NAV 1.5 sodium-gated channel (Homo sapiens, UniProt Q14524); assay: Eurofins DiscoverX SAFETYscan CNS safety panel
insulin receptor = insulin receptor (Homo sapiens, UniProt P06213); assay: Eurofins DiscoverX SAFETYscan CNS safety panel
[13] = molecular target: Tyrosine protein kinase LCK (Homo sapiens, UniProt P06239); assay: Eurofins DiscoverX SAFETYscan CNS safety panel
[14] = molecular target: vascular endothelial growth factor receptor 2 (Homo sapiens, UniProt P35968); assay: Eurofins DiscoverX SAFETYscan CNS safety panel
CSF-1R [15] = settings: [^11C]CPPC autoradiography in AD tissues; cited from earlier work
Kit = settings: cited from earlier work
Axl = settings: cited from earlier work
TrkA = settings: cited from earlier work
Flt-3 = settings: cited from earlier work
IRKβ = settings: cited from earlier work
[16] = 7-day post-LPS injection rat brain, [^3H]CPPC 3.5 nM, mean ± sd
[17] = [^3H]CPPC saturation in i.p. LPS mouse spleen
[18] = rats sacrificed 30-days post-surgery
[19] = [^3H]PBR28 saturation in i.p. LPS mouse spleen

vascular endothelial growth factor receptor 2, sequence (P35968 20-1356): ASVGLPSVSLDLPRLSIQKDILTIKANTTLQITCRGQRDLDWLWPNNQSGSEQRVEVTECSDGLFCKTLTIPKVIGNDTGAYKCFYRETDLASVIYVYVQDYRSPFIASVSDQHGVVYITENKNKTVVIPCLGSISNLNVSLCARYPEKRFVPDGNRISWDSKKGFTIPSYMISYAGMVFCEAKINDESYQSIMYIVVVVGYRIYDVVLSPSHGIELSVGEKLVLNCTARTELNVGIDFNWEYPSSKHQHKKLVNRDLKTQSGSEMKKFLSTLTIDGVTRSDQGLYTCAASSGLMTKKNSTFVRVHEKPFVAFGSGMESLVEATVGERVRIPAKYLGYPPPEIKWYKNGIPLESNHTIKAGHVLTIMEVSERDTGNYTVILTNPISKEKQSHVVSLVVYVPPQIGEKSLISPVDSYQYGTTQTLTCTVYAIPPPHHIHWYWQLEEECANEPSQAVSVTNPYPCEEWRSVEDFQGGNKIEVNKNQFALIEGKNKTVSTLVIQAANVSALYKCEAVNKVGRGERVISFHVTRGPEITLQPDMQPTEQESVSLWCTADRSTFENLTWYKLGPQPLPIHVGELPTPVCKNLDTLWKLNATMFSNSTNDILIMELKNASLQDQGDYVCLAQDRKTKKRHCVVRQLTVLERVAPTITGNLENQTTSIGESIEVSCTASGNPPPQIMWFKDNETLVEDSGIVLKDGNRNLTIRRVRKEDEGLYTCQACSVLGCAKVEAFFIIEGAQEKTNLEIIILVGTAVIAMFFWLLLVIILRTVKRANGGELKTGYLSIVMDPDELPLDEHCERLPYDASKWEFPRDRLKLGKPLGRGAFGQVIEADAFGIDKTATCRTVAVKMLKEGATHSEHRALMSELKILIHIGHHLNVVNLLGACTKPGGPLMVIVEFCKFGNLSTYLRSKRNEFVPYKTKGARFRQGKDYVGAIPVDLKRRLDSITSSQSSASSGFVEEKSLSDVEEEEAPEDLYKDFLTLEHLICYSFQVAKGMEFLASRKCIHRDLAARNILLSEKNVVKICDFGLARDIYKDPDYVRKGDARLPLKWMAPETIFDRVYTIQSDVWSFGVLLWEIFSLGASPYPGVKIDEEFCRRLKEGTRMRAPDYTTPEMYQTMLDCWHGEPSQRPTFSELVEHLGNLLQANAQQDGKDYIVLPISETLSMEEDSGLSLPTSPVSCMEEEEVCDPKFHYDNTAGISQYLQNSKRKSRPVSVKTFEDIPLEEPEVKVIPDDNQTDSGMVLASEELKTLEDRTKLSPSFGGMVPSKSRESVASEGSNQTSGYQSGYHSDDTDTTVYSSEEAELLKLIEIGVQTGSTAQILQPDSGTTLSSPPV
α4β2 nicotinic acetylcholine receptor, sequence (P43681 29-627 limits assumed): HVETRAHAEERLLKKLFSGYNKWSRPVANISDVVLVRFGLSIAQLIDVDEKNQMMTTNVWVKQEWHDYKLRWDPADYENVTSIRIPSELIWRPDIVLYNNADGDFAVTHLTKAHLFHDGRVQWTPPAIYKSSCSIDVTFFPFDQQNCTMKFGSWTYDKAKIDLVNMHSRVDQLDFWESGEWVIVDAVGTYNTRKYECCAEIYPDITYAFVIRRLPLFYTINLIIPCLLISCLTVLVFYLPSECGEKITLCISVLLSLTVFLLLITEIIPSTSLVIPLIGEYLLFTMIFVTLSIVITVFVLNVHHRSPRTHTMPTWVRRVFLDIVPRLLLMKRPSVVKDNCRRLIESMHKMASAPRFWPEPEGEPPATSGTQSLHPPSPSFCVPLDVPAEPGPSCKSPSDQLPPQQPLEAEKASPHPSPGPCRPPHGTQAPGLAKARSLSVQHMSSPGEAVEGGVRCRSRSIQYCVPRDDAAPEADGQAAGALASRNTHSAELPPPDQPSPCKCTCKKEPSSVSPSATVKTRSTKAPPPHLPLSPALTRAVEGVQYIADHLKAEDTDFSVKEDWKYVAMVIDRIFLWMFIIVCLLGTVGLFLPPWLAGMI
α4β2 nicotinic acetylcholine receptor, sequence (P17787 26-502): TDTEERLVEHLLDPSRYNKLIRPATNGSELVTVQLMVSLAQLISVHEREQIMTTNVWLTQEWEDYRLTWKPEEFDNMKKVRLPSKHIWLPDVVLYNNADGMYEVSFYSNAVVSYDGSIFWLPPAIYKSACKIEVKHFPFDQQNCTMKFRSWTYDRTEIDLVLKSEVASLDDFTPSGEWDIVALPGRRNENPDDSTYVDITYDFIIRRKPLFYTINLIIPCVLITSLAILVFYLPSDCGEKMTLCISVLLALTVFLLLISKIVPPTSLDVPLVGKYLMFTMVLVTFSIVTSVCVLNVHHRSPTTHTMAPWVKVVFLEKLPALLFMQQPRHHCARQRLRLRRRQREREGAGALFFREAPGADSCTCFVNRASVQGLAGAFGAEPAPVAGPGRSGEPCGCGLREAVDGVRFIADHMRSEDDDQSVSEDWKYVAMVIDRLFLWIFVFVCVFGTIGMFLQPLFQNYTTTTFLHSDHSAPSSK
NAV 1.5 sodium-gated channel, sequence (Q14524 whole entry): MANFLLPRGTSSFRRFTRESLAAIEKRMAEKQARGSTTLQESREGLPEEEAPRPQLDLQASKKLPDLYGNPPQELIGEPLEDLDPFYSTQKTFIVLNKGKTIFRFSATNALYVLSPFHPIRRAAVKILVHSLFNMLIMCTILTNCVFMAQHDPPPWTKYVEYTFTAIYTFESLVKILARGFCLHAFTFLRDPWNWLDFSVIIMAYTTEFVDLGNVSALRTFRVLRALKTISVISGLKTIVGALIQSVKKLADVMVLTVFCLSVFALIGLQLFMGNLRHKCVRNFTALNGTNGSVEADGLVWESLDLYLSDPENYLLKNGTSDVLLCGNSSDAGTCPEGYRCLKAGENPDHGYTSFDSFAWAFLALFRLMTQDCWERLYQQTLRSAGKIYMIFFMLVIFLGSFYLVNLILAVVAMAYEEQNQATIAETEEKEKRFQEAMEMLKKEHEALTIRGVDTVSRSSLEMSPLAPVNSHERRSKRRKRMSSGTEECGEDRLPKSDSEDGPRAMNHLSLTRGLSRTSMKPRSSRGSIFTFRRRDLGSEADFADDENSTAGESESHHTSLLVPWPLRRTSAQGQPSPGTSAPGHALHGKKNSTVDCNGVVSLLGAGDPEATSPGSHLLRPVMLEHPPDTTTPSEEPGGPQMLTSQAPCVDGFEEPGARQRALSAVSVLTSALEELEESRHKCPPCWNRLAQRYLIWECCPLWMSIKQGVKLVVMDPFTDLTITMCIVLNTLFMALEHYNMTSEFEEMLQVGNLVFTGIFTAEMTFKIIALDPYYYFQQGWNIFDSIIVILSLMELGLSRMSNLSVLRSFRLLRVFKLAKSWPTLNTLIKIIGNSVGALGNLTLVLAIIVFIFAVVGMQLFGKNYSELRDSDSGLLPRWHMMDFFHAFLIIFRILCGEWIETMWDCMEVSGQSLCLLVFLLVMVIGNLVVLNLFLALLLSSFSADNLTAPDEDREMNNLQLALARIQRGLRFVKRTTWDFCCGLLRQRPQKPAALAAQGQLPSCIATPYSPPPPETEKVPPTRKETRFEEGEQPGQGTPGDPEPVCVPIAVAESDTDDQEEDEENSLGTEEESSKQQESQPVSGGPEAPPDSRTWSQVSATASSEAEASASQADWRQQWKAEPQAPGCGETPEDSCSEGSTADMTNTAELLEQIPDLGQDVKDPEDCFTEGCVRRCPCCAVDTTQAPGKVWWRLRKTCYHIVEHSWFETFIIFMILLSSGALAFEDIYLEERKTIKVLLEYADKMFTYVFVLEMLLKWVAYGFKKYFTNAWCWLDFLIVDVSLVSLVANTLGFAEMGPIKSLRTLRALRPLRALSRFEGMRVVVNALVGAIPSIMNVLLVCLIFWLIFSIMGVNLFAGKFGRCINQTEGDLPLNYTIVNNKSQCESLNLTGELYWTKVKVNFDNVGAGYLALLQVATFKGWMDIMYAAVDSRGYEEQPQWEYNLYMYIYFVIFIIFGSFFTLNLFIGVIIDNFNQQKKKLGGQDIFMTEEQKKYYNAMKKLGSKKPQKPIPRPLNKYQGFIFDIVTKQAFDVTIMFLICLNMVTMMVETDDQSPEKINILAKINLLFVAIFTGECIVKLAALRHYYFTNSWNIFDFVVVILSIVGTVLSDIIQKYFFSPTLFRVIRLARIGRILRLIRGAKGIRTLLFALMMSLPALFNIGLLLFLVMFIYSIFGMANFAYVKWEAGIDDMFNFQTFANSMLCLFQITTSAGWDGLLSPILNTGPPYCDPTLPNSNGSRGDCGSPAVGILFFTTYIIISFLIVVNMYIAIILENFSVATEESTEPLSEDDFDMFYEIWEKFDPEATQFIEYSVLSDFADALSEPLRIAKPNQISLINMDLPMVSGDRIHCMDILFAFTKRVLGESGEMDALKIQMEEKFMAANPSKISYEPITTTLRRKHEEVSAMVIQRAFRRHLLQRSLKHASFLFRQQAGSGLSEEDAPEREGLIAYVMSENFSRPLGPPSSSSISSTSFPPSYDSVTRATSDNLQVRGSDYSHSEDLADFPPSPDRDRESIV
Tyrosine protein kinase LCK, sequence (P06239 whole entry): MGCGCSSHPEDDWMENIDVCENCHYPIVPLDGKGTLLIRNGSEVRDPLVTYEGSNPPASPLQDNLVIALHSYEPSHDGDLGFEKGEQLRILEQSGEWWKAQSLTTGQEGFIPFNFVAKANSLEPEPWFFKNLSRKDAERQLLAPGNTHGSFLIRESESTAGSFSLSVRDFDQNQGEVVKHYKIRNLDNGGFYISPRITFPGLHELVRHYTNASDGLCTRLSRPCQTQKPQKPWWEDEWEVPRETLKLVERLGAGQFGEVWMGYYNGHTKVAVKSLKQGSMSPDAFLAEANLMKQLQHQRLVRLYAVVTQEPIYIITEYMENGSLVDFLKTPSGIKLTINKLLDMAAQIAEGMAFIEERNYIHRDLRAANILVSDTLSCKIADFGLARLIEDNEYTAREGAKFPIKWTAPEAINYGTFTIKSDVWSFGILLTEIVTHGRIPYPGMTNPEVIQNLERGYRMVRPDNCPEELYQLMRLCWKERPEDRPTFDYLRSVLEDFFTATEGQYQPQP

[3H]C([3H])([3H])N1CCN(c2ccc(NC(=O)c3ccc(C#N)o3)c(N3CCCCC3)c2)CC1 [[^3H]CPPC, [^3H] 5-cyano-N-(4-(4-methylpiperazin-1-yl)-2-(piperidin-1-yl)phenyl)furan-2-carboxamide]
[^3H]CPPC binding, contralateral hemisphere (CSF-1R [1]; [16]): 17.9 ± 1.1 nCi/mg | [^3H]CPPC binding, ipsilateral hemisphere (CSF-1R [1]; [16]): 18.9 ± 1.7 nCi/mg | saturability of [^3H]CPPC binding (CSF-1R [1]; 30-day LPS rat brain sections, radioligand concentration up to 40 nM): failed to saturate | total binding of [^3H]CPPC (CSF-1R [1]; ipsilateral hemisphere of 30-day LPS rat brain, [^3H]CPPC 3 nM): 15 nCi/mg | specific signal of [^3H]CPPC (CSF-1R [2]): ~ 60% | Bmax (CSF-1R [3]; [17]): 1339 fmol/mg tissue | baseline radioligand binding of [^3H]CPPC (CSF-1R [3]; i.p. LPS mouse spleen, [^3H]CPPC 3 nM): 100 nCi/mg | specific binding under No-Wash Assay conditions (CSF-1R [4]): lack of specific binding | rate of decomposition [5]: less than 3%

CN1CCN(c2ccc(NC(=O)c3ccc(C#N)o3)c(N3CCCCC3)c2)CC1 [[^3H]CPPC, [^3H] 5-cyano-N-(4-(4-methylpiperazin-1-yl)-2-(piperidin-1-yl)phenyl)furan-2-carboxamide]
Kd (CSF-1R [3]; [17]): 4.3 nM

COc1ccccc1CN(C(C)=O)c1cnccc1Oc1ccccc1 [[^3H]PBR28]
Bmax (TSPO [6]; [^3H]PBR28 saturation, ipsilateral hemisphere of 30-day LPS rat brain): 620.7 fmol/mg | [^3H]PBR28 specific binding, contralateral hemisphere (TSPO [6]; rats sacrificed 7-days post-surgery): 29.0 ± 3.1 nCi/mg | [^3H]PBR28 specific binding, ipsilateral hemisphere (TSPO [6]; rats sacrificed 7-days post-surgery, mean ± sd): 83.5 ± 48.9 nCi/mg | [^3H]PBR28 specific binding, contralateral hemisphere (TSPO [6]; [18]): 14.0 ± 2.36 nCi/mg | [^3H]PBR28 specific binding, ipsilateral hemisphere (TSPO [6]; [18]): 36.2 ± 4.07 nCi/mg | [^3H]PBR28 binding density (TSPO [7]; areas of decreased immunostaining for inflammatory cells): 620 MDC/mm^2 | relative target density ([^3H]PBR28 specific signal) (TSPO [7]; region of the tumor and immediately proximal areas): 250500 MDC/mm^2 | Bmax (TSPO [8]; [19]): 14771 fmol/mg tissue | Kd (TSPO [8]; [19]): 2.4 nM | specific binding (TSPO [8]; defined using unlabeled 10 μM FEPPA, i.p. LPS mouse spleen): 99 ± 0.03% | specific binding under No-Wash Assay conditions (TSPO [9]): > 60%

CN1CCN(c2ccc(NC(=O)c3ccc(C#N)o3)c(N3CCCCC3)c2)CC1 [CPPC, 5-cyano-N-(4-(4-methylpiperazin-1-yl)-2-(piperidin-1-yl)phenyl)furan-2-carboxamide]
displacement of [^3H]CPPC binding (CSF-1R [1]; 10 μM unlabeled CPPC, LPS rodent brain tissue): up to 50% | % inhibition of [^3H]CPPC binding (signal-to-noise) (CSF-1R [1]; 7-day post-LPS rat brain, 10 μM unlabeled CPPC, [^3H]CPPC 3.5 nM): 49.9 ± 2.9% | inhibition of [^3H]CPPC binding (CSF-1R [1]; ipsilateral hemisphere of 30-day LPS rat brain, 10 μM competitor, [^3H]CPPC 3 nM): 60% | IC50 (CSF-1R [3]): 9.4 nM | hillslope (nH) (CSF-1R [3]; CPPC concentration curve vs [^3H]CPPC in i.p. LPS spleen): 0.46 | inhibition of [^3H]CPPC binding (CSF-1R [3]; i.p. LPS mouse spleen (n = 6), 10 μM competitor, [^3H]CPPC 3 nM): 85% and > 80% | kinase targets with off-target binding (403 known kinases): 204 of 403 | IC50 [10]: 5.86 µM | IC50 [11]: 4.88 µM | IC50 [12]: 6.51 µM | IC50 (insulin receptor): 70 nM | IC50 [13]: 22 nM | IC50 [14]: 74 nM | ratio of total baseline binding to the inhibited condition (CSF-1R [15]): 1.7–2.7 | concentration of off-target binding (Kit): less than 0.1 μM | concentration of off-target binding (Axl): less than 0.1 μM | concentration of off-target binding (TrkA): less than 0.1 μM | concentration of off-target binding (Flt-3): less than 0.1 μM | concentration of off-target binding (IRKβ): less than 0.1 μM
